Source: PubChem (several laboratories)
Platelet DG rel: inhibitors of platelet dense granule secretion, primary screen, cell-based, MLPCN, human platelets; human platelet-rich plasma, SFLLRN dense granule ATP release, luminescence; inhibition, %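 (compounds screened at 7.5 µM in platelet-rich plasma)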; 300,000 compounds, 0.22% hits; AID 1663, 2009;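 active = mean replicate score, as percent of positive control, at or above 50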
TRPC6 activator: mouse TRPC6 channel activators, primary screen, cell-based, HEK293, membrane potential dye; Short transient receptor potential channel 6 (Mus musculus), Q61143; HEK293-TRPC6 membrane potential dye fluorescence; stronger effect = higher value; B-score at 10 µM; 310,000 compounds, 0.13% hits; AID 2550, 2010;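 active = B-score of the integrated fluorescence ratio above library mean plus 3 SD, and starting fluorescence ratio within library mean plus 5 SD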;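 note: higher score means more depolarization so channel activation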
TRPC4 PAM: positive allosteric modulators of TRPC4, primary screen, cell-based, mouse TRPC4beta, HEK293 mu-opioid, Fluo-4 calcium | 310,000 compounds, 0.42% hits | DAMGO EC20, Fluo-4 Ca2+ flux; stronger effect = higher value | B-score at 10 µM | AID 2227, 2009;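 active = B-score of calcium response area above 5 SD of library B-scores, with initial fluorescence ratio within 5 SD of library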
Target sequence (Q9QUQ5 whole entry, looked up): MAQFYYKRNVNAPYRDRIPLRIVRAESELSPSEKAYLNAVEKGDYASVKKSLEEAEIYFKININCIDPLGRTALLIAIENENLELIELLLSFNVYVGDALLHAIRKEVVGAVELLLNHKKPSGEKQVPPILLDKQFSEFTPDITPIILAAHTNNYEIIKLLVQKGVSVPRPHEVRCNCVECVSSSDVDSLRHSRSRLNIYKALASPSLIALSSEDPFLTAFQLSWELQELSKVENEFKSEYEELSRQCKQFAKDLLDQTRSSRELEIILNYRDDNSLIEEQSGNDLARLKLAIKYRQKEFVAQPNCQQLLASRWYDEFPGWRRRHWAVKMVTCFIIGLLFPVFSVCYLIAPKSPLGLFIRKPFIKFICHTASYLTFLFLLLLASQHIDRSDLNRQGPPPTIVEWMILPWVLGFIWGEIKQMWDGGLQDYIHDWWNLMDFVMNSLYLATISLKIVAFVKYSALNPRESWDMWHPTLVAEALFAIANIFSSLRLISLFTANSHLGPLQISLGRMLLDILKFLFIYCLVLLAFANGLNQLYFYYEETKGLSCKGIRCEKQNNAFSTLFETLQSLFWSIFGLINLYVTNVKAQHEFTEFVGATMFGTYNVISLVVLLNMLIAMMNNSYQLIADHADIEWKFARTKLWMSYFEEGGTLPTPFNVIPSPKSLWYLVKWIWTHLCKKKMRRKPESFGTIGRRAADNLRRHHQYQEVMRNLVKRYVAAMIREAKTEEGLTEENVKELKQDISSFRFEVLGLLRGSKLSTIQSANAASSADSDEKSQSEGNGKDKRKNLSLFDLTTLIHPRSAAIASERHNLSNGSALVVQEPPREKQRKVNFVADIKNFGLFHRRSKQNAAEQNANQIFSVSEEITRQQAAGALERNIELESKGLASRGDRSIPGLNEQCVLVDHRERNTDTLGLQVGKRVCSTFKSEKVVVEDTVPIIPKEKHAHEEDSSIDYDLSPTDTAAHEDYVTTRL
TRPC6 inh: mouse TRPC6 channel inhibitors, primary screen, cell-based, HEK293, membrane potential dye; Short transient receptor potential channel 6 (Mus musculus), Q61143; 310,000 compounds, 1.1% hits; AID 2553, 2010; ACh-evoked depolarization; stronger effect = lower value; B-score at 10 µM;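 active = B-score under library mean minus 3 SD, initial fluorescence not abnormally high, positive integrated signal ratio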;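 note: B-score derived from integrated fluorescence ratio over the kinetic read; more negative B-score means stronger inhibition of depolarization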
TRPC4 block: inhibitors of mouse TRPC4 channel, primary screen, Fluo4 calcium, HEK293 TRPC4beta/mu-opioid cells. Short transient receptor potential channel 4 (Mus musculus), Q9QUQ5. 300,000 compounds, 0.39% hits. DAMGO-evoked Fluo4 calcium flux; stronger effect = lower value. AID 2247, 2010. B-score at 10 µM;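 active = B-score over 3 SD under the library average, no early fluorescence shift, positive overall ratio signal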
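System: stable TRPC4beta/mu-opioid receptor HEK293 cells; Dosing: single-point compound dosing; Measured by: Fluo4 Ca2+ flux fluorescence; Read-out basis: per-well B score of integrated baseline-normalized Fluo4 ratio.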
TRPC4 agonist: activators of mouse TRPC4 channel, primary screen, Fluo4 calcium, HEK293 TRPC4beta/mu-opioid cells | AID 2237, 2010 | 310,000 compounds, 0.49% hits | Fluo4 calcium fluorescence; stronger effect = higher value | B-score at 10 µM | Short transient receptor potential channel 4 (Mus musculus), Q9QUQ5;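 active = B-score above 5 SD of library B-scores, and initial fluorescence ratio not above library mean plus 5 SD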;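 note: positive B-score marks a calcium rise read as TRPC4 activation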
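Assay system: HEK293 stable line with TRPC4beta plus mu-opioid receptor. Times: dye 45 min RT, read 110 s. Measured by: kinetic Fluo4 calcium fluorescence. Measure: B score of integrated ratio. Controls: assay buffer as low control, maximal DAMGO as high control.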
Hits are given with their value; 0 = inactive. Sampled rows, rich in hits. Any-hit rate of the full collection: about 2.5%.

SMILES | Platelet DG rel | TRPC6 activator | TRPC4 PAM | TRPC6 inh | TRPC4 block | TRPC4 agonist
S=c1nc[nH]c2c1ncn2C1CCCC1 | 0 | 0 | 0 | 0 | 0 | 0
CC(Oc1ccc(C(=O)c2ccccc2)cc1)C(=O)Nc1ccc(S(N)(=O)=O)cc1 (stereo unspecified) | 0 | 0 | 0 | 0 | 0 | 58
O=C(COC(=O)/C=C/c1cccs1)Nc1cccc(S(=O)(=O)N2CCCC2)c1 | 0 | 0 | 0 | 0 | 0 | 0
COc1ccccc1N/C(N)=N/c1nc(C)cc(C)n1 | 0 | 0 | 0 | 0 | 0 | 0
Cc1ccc(Cl)cc1NC(=O)CNCC(c1ccccc1)N(C)C (stereo unspecified) | 0 | 0 | 0 | 0 | 0 | 118
CCC1(c2ccc(F)cc2)NC(=O)N(CC(=O)Nc2cccc(S(=O)(=O)N3CCCCC3)c2)C1=O (stereo unspecified) | 0 | 0 | 12 | 0 | 0 | 0
C=CCSc1nc2c(c(=O)[nH]c(=O)n2C)n1C/C=C(/C)Cl | 0 | 0 | 0 | 0 | -7 | 0
Cc1cc(N2CCN(C)CC2)n2cc(-c3ccc(F)cc3)nc2n1 | 0 | 0 | 15 | 0 | 0 | 0
O=C(N/C=N/OCc1ccc(Cl)cc1Cl)NOCc1ncc(C(F)(F)F)cc1Cl | 0 | 0 | 0 | 0 | 0 | 0
Cc1ccccc1Cn1cc(NS(=O)(=O)c2cn(C)nc2C)cn1 | 0 | 0 | 0 | 0 | 0 | 0
Cc1nc(S/C(C(=O)O)=C2/C(=O)Nc3ccccc32)n[nH]1 | 61 | 0 | 0 | 0 | 0 | 0
Nc1nc2ccccc2n1CCOc1ccc(F)cc1 | 0 | 0 | 0 | 0 | -6 | 0
Cc1ccc(N=Nc2cc(C)ccc2N)cc1 | 70 | 0 | 0 | 0 | 0 | 0
COc1ccc(-n2cnnc2SCC(=O)N(C)c2ccccc2)cc1 | 0 | 0 | 0 | 0 | 0 | 0
Cc1c(S(=O)(=O)NC2CCCCC2)c(=O)n(C)c(=O)n1C | 0 | 0 | 0 | 0 | 0 | 0
COc1ccc(C(=O)NCCn2cc(SCC(=O)Nc3nnc(C)s3)c3ccccc32)cc1 | 0 | 0 | 0 | 0 | 0 | 0
CCCOc1ccc(C(=O)NC(=S)NNC(=O)c2c(-c3ccccc3)noc2C)cc1 | 0 | 0 | 0 | 0 | 0 | 194
Clc1ccc(-c2nnc(COc3ncnc4sccc34)o2)cc1 | 0 | 0 | 0 | 0 | 0 | 0
S=C1NC(c2ccccc2)=NCN1c1ccc(Cl)cc1 | 0 | 0 | 10 | 0 | 0 | 0
COc1ccc(OC)c(C2C(C(C)=O)=C(C)Nc3ncnn32)c1 (stereo unspecified) | 0 | 0 | 0 | 0 | 0 | 0
Cc1cc(Cl)c(OCCCN(C)C)c(Br)c1 | 0 | 0 | 0 | 0 | 0 | 0
CCOC(=O)c1nn(-c2ccccc2)cc1O | 0 | 0 | 0 | 0 | 0 | 0
O=C(N/N=C/c1ccc(Cl)c([N+](=O)[O-])c1)c1cc(-c2ccc3c4c(cccc24)CC3)n[nH]1 | 52.2 | 0 | 0 | 0 | 0 | 0
N#C/C(=C/c1cccn1-c1cccc(C(=O)O)c1)c1ccc(Cl)cc1 | 0 | 0 | 0 | 0 | -6 | 0
COc1ccccc1-n1cc(CN2CCCC(CO)(Cc3cccc(Cl)c3)C2)cn1 (stereo unspecified) | 0 | 0 | 0 | 0 | -5 | 0
SMILES | Platelet DG rel | TRPC6 activator | TRPC4 PAM | TRPC6 inh | TRPC4 block | TRPC4 agonist
COc1ccc(C(=O)Nc2ccccc2C(=O)N/N=C/c2ccccn2)cc1OC | 56 | 0 | 0 | 0 | 0 | 0
COC(=O)COc1ccc2oc(=O)cc(-c3cc4cccc(OC)c4o3)c2c1 | 0 | 0 | 0 | 0 | 0 | 0
Cc1cc2oc(C(=O)N(Cc3cccs3)C3CCS(=O)(=O)C3)cc(=O)c2cc1Cl (stereo unspecified) | 0 | 0 | 95 | 0 | 0 | 0
O=C(Nc1ccccc1)C1=C[C@H](c2csc3ccccc23)C[C@H](OCc2ccc(CO)cc2)O1 | 0 | 0 | 14 | 0 | 0 | 0
CCN(CC(=O)Nc1ccccc1Br)Cc1nc2ccccc2c(=O)[nH]1 | 0 | 0 | 0 | 0 | 0 | 0
COc1ccccc1N1CCN(C(=O)CCCNC(=O)Cn2cnc3sc(C)c(C)c3c2=O)CC1 | 0 | 0 | 0 | 0 | 0 | 0
CCCCC(=O)Nc1cnc(NC(=O)c2cccs2)cc1C | 0 | 0 | 0 | 0 | 0 | 0
O=C(N/N=C/c1cccs1)C1COc2ccccc2O1 (stereo unspecified) | 0 | 0 | 0 | 0 | 0 | 0
Cc1csc2c(N3CCN(C(=O)c4ccc(C(C)(C)C)cc4)CC3)ncnc12 | 0 | 0 | 0 | 0 | 0 | 67
O=C(NNC(=S)NCC1CCCO1)c1cc(Br)ccc1Cl (stereo unspecified) | 0 | 0 | 0 | 0 | 0 | 0
Cc1ccc(CN(C(=O)c2cc(=O)c3cc(C)cc(C)c3o2)C2CCS(=O)(=O)C2)cc1 (stereo unspecified) | 0 | 0 | 0 | 0 | 0 | 0
Cc1ccc(/C=C2\SC(N3CCCCC3)=NC2=O)cc1 | 0 | 0 | 12 | 0 | 0 | 0
O=C(Nc1ncc(Br)s1)C(Cc1ccccc1)n1cccc1 (stereo unspecified) | 0 | 0 | 36 | 0 | 0 | 0
COc1ccc(CCN(C)C(=O)C2CCCN(C3CCN(Cc4ccccc4)CC3)C2)cc1OC (stereo unspecified) | 0 | 0 | 0 | 0 | 0 | 131
O=C(Nc1ccccc1)C1=C[C@H](c2csc3ccccc23)C[C@H](OCCCCO)O1 | 0 | 0 | 0 | 0 | 0 | 0
CCOC(=O)C1(CCc2ccccc2)CCN(C(=O)[C@@H]2C[C@@H](C)NC(=S)N2)CC1 | 0 | 0 | 0 | 0 | 0 | 0
O=C(Cn1cncn1)N/N=C/c1ccccc1O | 0 | 0 | 0 | 0 | 0 | 0
Cc1ccnc(N2C(=O)c3ccccc3C2O)c1 (stereo unspecified) | 69.5 | 0 | 0 | 0 | 0 | 0
COc1ccc(-c2csc(N(CCCN(C)C)C(=O)c3cccs3)n2)cc1 | 0 | 0 | 0 | 0 | 0 | 56
CCn1cc(/C=C(\NC(=O)c2ccccc2Cl)C(=O)N2CCN(C)CC2)c2ccccc21 | 0 | 0 | 0 | 0 | 0 | 0
CCOCCCNC(=O)C1(O)c2cc(Br)ccc2NC(=O)N1c1ccc(OCC)cc1 (stereo unspecified) | 0 | 0 | 0 | 0 | 0 | 0
